Source: PMC4206749 (Toxicological Research, 2014)

System: S. typhimurium strains (TA98, TA100, TA1535, and TA1537) or E. coli strain (WP2 uvrA)
Assay: Bacterial reverse mutation assay, all five tester strains
Type: cell-based, Salmonella typhimurium, Escherichia coli
Procedure, shortened: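 Pre-incubation Ames test per OECD 471 with S. typhimurium TA98, TA100, TA1535, TA1537 and E. coli WP2 uvrA. Bacteria plus test compound in DMSO (DMSO as negative control), with S9 mix (10% S9 plus cofactors) or 0.1 M phosphate buffer pH 7.4, were incubated 20 min at 37℃ shaking. Plated in histidine/biotin or tryptophan top agar, incubated 48 hr at 37℃, revertants counted. Triplicate plates; dose ratio about 2.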

Oc1ccc(-c2ccc3cc(O)ccc3c2)c(O)c1 [HS-1793, 4-(6-hydroxy-2-naphthyl)-1,3-benzenediol]
HS-1793 related toxicity (reduced revertant numbers and/or thinning of the background lawn) (5,000 μg/plate, absence or presence of S9 metabolic activation): not observed
Revertant frequencies compared to concurrent vehicle control (any dose (78.1~5,000 μg/plate), any tester strain, with or without the S9 mix): No increases in revertant frequencies
